# From ChEMBL document CHEMBL1687720 (Antimicrob Agents Chemother, 2009)
# The source made the active and inactive calls. The calls are words filed in the database; no cut-off is given here.
# Assays:
# [1] = tested on: Heme; assay: Inhibition of heme aggregation at 500 uM
# Method in brief: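 Hemin chloride stock (10 mM in 0.1 M NaOH), prepared fresh and held at 37°C for at least 1 h. Aggregation run in 20 mM sodium phosphate pH 5.2 with 25 μM initial heme at 37°C. Inhibitor dissolved in dimethylformamide or buffer. After incubation, samples centrifuged and absorbance read at 360 nm, with matching control values subtracted.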
# [2] = tested on: Plasmodium falciparum; assay: Antiplasmodial activity against chloroquine-sensitive Plasmodium falciparum 3D7 assessed as inhibition of trophozoite stage parasite growth at IC50 after 6 hr by [3H]hypoxanthine incorporation assay; type: functional, organism-based
# Method in brief: (§1)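 P. falciparum 3D7 is synchronized with sorbitol. […] Cells are washed four times, then labelled with [3H]hypoxanthine for 24 h. Growth is given as % of untreated control for each stage, in triplicate.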
# [3] = tested on: Plasmodium falciparum; assay: Antiplasmodial activity against chloroquine-sensitive Plasmodium falciparum 3D7 assessed as inhibition of schizont stage parasite growth at IC50 after 6 hr by [3H]hypoxanthine incorporation assay; type: functional, organism-based; method in brief: as §1
# [4] = tested on: Plasmodium falciparum; assay: Antiplasmodial activity against chloroquine-sensitive Plasmodium falciparum 3D7 assessed as inhibition of ring stage parasite growth at IC50 after 6 hr by [3H]hypoxanthine incorporation assay; type: functional, organism-based; method in brief: as §1
# [5] = tested on: L6; assay: Cytotoxicity against rat L6 cells; type: cell-based
Compound,inhibition [1],growth inhibition (GI) [2],growth inhibition (GI) [3],growth inhibition (GI) [4],IC50 [5] [ng/mL]
CCN(CC)CCCC(C)Nc1ccnc2cc(Cl)ccc12 (stereo not given),inactive,Active,Active,Active,–
COc1cc([C@@H]2c3cc4c(cc3[C@H](O)[C@H]3COC(=O)[C@H]23)OCO4)cc(OC)c1OC [PODOFILOX],–,–,–,–,8
